Reference: ChEMBL document CHEMBL1124147 (J Med Chem, 1988)

Columns and labels:
[1] = species on record: Cavia porcellus; test: Compound was tested for the antagonistic activity on guinea pig ileum; format: functional
In short: (§1)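 Isolated ileum preparation, with the agonist EC50 and the antagonist IC50 read from dose-response curves.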

[2] = biological target: Muscarinic acetylcholine receptor; test: Inhibition of [3H]oxotremorine-M binding to rat brain membrane Muscarinic acetylcholine receptor
[3] = biological target: T1, Muscarinic acetylcholine receptor M2 (Rattus norvegicus, UniProt P10980); test: Inhibition of [3H]quinuclidinyl benzilate binding to Muscarinic acetylcholine receptor M2 of rat heart
T1 sequence (P10980 whole entry): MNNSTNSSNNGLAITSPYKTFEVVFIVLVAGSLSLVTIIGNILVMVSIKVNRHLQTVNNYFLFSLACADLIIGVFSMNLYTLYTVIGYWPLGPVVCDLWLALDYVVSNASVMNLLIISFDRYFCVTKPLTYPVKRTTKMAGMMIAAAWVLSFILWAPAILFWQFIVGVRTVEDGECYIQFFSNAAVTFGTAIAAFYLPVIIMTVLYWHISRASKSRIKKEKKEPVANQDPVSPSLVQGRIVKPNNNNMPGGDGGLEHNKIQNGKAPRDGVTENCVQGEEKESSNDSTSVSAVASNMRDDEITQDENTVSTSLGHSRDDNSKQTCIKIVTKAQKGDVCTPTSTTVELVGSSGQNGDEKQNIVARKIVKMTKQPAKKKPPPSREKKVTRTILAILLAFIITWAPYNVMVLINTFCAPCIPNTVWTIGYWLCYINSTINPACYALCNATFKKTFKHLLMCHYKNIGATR

[4] = (§2) Muscarinic agonist index (Ki in [3H]QNB / Ki in [3H]-OXO-M) was determined; format: functional
[5] = M-1 selectivity expressed as M-2/M-1 index (Ki in [3H]-QNB / Ki in [3H]PZ) was determined
In short: (§3)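 Ratio of Ki from [3H]QNB binding in rat heart to Ki from [3H]PZ binding in rat brain membranes. Ki = IC50/(1+[L]/Kd) in both. Heart assay: tissue homogenized with an ultraturrax, 4 mg tissue per assay, QNB Kd 9.1 ± 0.7 pM.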

[6] = biological target: T1, Muscarinic acetylcholine receptor M2; test: Compound was tested for the inhibition of [3H]quinuclidinyl benzilate binding to Muscarinic acetylcholine receptor M2 in rat brain membrane; format: cell membranes
[7] = species on record: Cavia porcellus; test: Effective concentration of compound for the agonistic activity on guinea pig ileum; format: functional; in short: as §1
[8] = biological target: T2, Muscarinic acetylcholine receptor M1 (Rattus norvegicus, UniProt P08482); test: Inhibition of [3H]pirenzepine binding to rat brain membrane Muscarinic acetylcholine receptor M1
T2 sequence (P08482 whole entry): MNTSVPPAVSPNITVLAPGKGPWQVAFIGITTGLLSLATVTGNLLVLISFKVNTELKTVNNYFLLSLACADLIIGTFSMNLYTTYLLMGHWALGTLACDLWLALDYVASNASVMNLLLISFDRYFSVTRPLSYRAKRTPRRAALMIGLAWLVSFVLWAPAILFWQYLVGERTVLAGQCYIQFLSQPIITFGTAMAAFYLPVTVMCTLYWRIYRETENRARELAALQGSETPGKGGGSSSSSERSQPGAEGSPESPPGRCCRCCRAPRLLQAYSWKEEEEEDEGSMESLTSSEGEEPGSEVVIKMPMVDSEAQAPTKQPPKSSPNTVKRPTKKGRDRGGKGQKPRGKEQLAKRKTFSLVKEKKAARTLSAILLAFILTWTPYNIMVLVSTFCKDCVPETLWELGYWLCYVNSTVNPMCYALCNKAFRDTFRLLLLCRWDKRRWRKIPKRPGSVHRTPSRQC

[9] = biological target: T1, Muscarinic acetylcholine receptor M2; test: Inhibition of [3H]quinuclidinyl benzilate binding to Muscarinic acetylcholine receptor M2 in rat brain membrane; format: cell membranes
[10] = as §2
[11] = M-1 selectivity expressed as M-2/M-1 index (Ki in [3H]QNB / Ki in [3H]-PZ) was determined; format: functional; in short: as §3
[12] = species on record: Cavia porcellus; test: Compound was tested for the agonistic activity on guinea pig ileum; format: functional; in short: as §1

SMILES | IC50 [1] [µM] | IC50 [2] [µM] | IC50 [3] [µM] | M-agonist index [4] | Ratio [5] | IC50 [6] [µM] | EC50 [7] [µM] | IC50 [8] [µM] | IC50 [9] [µM] | M-agonist index [10] | Ratio [11] | EC50 [12] [µM]
COC(=O)C1=CCC[S+](C)C1.[I-] (configuration not stated) [SULFOARECOLINE IODIDE] | – | 0.0014 | 2.5 | 3930 | 0.12 | – | – | 2.6 | 34 | – | – | –
Cn1oc2c(c1=O)CSCC2 | > 50 | > 1000 | > 1000 | – | – | – | > 50 | > 1000 | > 1000 | – | – | –
COC(=O)C1=CCCN(C)C1 [ARECOLINE] | > 1 | – | – | – | – | – | 0.15 | – | – | – | – | –
Cn1oc2c(c1=O)C[S+](C)CC2.[I-] (configuration not stated) | > 6 | 0.22 | 10 | 81 | 0.04 | – | 9.3 | 30 | 110 | – | – | –
COc1noc2c1CSCC2 | > 50 | > 1000 | > 1000 | – | – | – | > 50 | > 1000 | > 1000 | – | – | –
CCOC(=O)C1=CCC[S+](C)C1.[Cl-] (configuration not stated) | – | 0.0092 | 3.9 | 387 | 1.2 | – | – | 0.4 | 22 | – | – | –

The next lines start with the values.

IC50 [1] [µM] | IC50 [2] [µM] | IC50 [3] [µM] | M-agonist index [4] | Ratio [5] | IC50 [6] [µM] | EC50 [7] [µM] | IC50 [8] [µM] | IC50 [9] [µM] | M-agonist index [10] | Ratio [11] | EC50 [12] [µM] | SMILES
15 | 0.23 | 4.9 | 3.3 | 1.2 | 4.6 | > 50 | 0.53 | – | – | – | – | CCOc1noc2c1C[S+](C)CC2.[I-] (configuration not stated)
> 3 | 0.043 | 9.5 | 279 | 0.42 | – | 8.2 | 2.8 | 74 | – | – | – | COc1noc2c1C[N+](C)(C)CC2.[I-]
> 0.2 | 0.0033 | 0.44 | 128 | 0.22 | – | 0.56 | 0.25 | 2.6 | – | – | – | C#CCOc1noc2c1C[S+](C)CC2.[I-] (configuration not stated)
> 0.4 | 0.019 | 1.6 | 307 | 0.05 | – | 0.84 | 4.1 | 36 | – | – | – | COc1noc2c1C[S+](C)CC2.[I-] (configuration not stated)
> 3 | 0.039 | 1.8 | 20 | 0.53 | – | 6.2 | 0.43 | 4.8 | – | – | – | CC(C)Oc1noc2c1C[S+](C)CC2.[I-] (configuration not stated)
> 0.2 | 0.028 | 16 | – | – | – | – | 6.4 | 38 | 220 | 0.31 | 0.83 | COc1noc2c1CN(C)CC2
